In ChEMBL document CHEMBL1255277, “Acinetobacter radioresistens as a silent source of carbapenem resistance for Acinetobacter spp” (2008):
Values after ≈ are worked out from the molar mass of the structure shown. Active and inactive are the calls of the source. The rule behind the calls is not given here.

How the values were obtained:
Acinetobacter baumannii = experiment: Activity of beta lactamase OXA23 in Acinetobacter baumannii Ab13 assessed as compound hydrolysis rate per mg of protein by spectrophotometry
How it was run: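 Crude culture extract (enzyme source) of the strain; hydrolysis followed by UV spectrophotometry with 100 μM benzylpenicillin or imipenem as substrate; rate expressed as U/mg of protein.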

Escherichia coli [1] = experiment: Antimicrobial activity against Escherichia coli TOP10 harboring Beta-lactamase OXA-103 by Etest; assay type: functional
How it was run: (§1)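 MIC read by Etest on Mueller-Hinton agar at 37°C. Test strains were E. coli TOP10 and TOP10 recombinants carrying cloned OXA-23-like oxacillinase genes. Recombinant clones had been selected on kanamycin (30 μg/ml) plus amoxicillin (30 μg/ml), and cloned inserts were confirmed by double-strand sequencing.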

Escherichia coli [2] = experiment: Antimicrobial activity against Escherichia coli TOP10 harboring Beta-lactamase OXA-23 by Etest; assay type: functional; how it was run: as §1
[3] = tested on: Acinetobacter radioresistens; experiment: Antimicrobial activity against Acinetobacter radioresistens isolates by Etest; assay type: functional
How it was run: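 MICs determined by Etest on Mueller-Hinton agar at 37°C; strains previously grown overnight at 37°C on Mueller-Hinton agar plates.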

Escherichia coli [4] = experiment: Antimicrobial activity against Escherichia coli TOP10 by Etest; assay type: functional; how it was run: as §1
Escherichia coli [5] = experiment: Antimicrobial activity against Escherichia coli TOP10 harboring Beta-lactamase OXA-102 by Etest; assay type: functional; how it was run: as §1
Escherichia coli [6] = experiment: Antimicrobial activity against Escherichia coli TOP10 harboring Beta-lactamase OXA-105 by Etest; assay type: functional; how it was run: as §1

Structure (SMILES) | Activity (Acinetobacter baumannii) | MIC (Escherichia coli [1]) | MIC (Escherichia coli [2]) | growth inhibition (GI) [3] | MIC (Escherichia coli [4]) | MIC (Escherichia coli [5]) | MIC (Escherichia coli [6])
CC1(C)S[C@@H]2[C@H](NC(=O)Cc3ccccc3)C(=O)N2[C@H]1C(=O)O | 5 U |  |  |  |  |  | 
C[C@@H](O)[C@H]1C(=O)N2C(C(=O)O)=C(S[C@@H]3CN[C@H](C(=O)Nc4cccc(C(=O)O)c4)C3)[C@H](C)[C@H]12 [ERTAPENEM] |  | 0.125 µg/mL (≈ 0.263 µM) | 0.012 µg/mL (≈ 0.0252 µM) | Active | 0.004 µg/mL (≈ 0.00841 µM) | 0.125 µg/mL (≈ 0.263 µM) | 0.125 µg/mL (≈ 0.263 µM)
C[C@@H](O)[C@H]1C(=O)N2C(C(=O)O)=C(SCCNC=N)C[C@H]12 [IMIPENEM ANHYDROUS] | 0.2 U | 1 µg/mL (≈ 3.34 µM) | 1 µg/mL (≈ 3.34 µM) | Active | 0.125 µg/mL (≈ 0.418 µM) | 1 µg/mL (≈ 3.34 µM) | 1 µg/mL (≈ 3.34 µM)
C[C@@H](O)[C@H]1C(=O)N2C(C(=O)O)=C(S[C@@H]3CN[C@H](C(=O)N(C)C)C3)[C@H](C)[C@H]12 [MEROPENEM] |  | 0.094 µg/mL (≈ 0.245 µM) | 0.047 µg/mL (≈ 0.123 µM) | Active | 0.047 µg/mL (≈ 0.123 µM) | 0.094 µg/mL (≈ 0.245 µM) | 0.094 µg/mL (≈ 0.245 µM)
